Experiments:
[1] = Tmax in C57Bl6 mouse at 10 mg/kg, po administered as single oral dose; assay type: ADME, organism-based; settings: in vivo
Method in brief: (§1)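 Single oral dose of 10 mg/kg in methyl cellulose vehicle given to C57Bl6 mice. Plasma was sampled over a 24 h period. […]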

[2] = molecular target: T1, Peroxisome proliferator-activated receptor alpha (Homo sapiens) (UniProt Q07869); assay: Transactivation of human GAL4-fused PPARalpha LBD expressed in African green monkey COS7 cells co-expressing 5Gal4 pGL3 TK Luc after overnight incubation by luciferase reporter gene assay relative to fenofibric acid; assay type: cell-based
T1 sequence (whole entry): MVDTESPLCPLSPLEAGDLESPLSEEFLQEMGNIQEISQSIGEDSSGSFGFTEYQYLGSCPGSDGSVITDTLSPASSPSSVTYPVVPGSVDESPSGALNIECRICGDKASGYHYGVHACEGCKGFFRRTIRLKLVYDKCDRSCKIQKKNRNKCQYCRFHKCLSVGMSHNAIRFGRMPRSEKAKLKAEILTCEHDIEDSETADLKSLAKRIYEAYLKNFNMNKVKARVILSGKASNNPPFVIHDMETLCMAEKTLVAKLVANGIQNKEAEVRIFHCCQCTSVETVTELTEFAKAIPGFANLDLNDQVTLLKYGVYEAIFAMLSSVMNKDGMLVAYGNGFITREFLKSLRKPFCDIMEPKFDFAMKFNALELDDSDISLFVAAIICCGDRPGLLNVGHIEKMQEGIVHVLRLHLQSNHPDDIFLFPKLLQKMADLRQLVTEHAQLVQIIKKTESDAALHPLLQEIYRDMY
Method in brief: (§2)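 Cell-based Gal-4 transactivation assay in COS-7 cells transfected with PPARα, PPARδ or PPARγ ligand-binding domain. EC50 and Emax were derived, with Emax as maximum activation in percent of control. EC50s are means of at least two independent experiments performed in triplicate.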

[3] = molecular target: T2, Peroxisome proliferator-activated receptor delta (Homo sapiens) (UniProt Q03181); assay: Transactivation of human GAL4-fused PPARdelta LBD expressed in African green monkey COS7 cells co-expressing 5Gal4 pGL3 TK Luc after overnight incubation by luciferase reporter gene assay relative to GW501516; assay type: cell-based; method in brief: as §2
T2 sequence (whole entry): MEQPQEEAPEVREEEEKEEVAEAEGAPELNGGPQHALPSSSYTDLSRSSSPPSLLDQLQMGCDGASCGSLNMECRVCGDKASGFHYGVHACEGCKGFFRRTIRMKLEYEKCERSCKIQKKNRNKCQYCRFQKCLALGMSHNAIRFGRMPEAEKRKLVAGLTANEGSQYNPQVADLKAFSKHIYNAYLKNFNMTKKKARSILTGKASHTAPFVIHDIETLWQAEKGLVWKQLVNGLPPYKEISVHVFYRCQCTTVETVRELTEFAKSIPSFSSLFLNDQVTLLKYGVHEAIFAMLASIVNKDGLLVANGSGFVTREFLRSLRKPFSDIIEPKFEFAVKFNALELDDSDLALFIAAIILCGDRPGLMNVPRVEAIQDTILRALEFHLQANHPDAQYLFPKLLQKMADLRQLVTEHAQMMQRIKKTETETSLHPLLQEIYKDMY

[4] = molecular target: T3, Peroxisome proliferator-activated receptor delta (Mus musculus) (UniProt P35396); assay: Transactivation of PPARdelta in mouse C2C12 cells assessed increase in [14C]oleate beta-oxidation at 1 uM preincubated for 48 hrs followed by [14C]oleate addition during last 2 hrs of incubation period relative to control; assay type: cell-based
T3 sequence (whole entry): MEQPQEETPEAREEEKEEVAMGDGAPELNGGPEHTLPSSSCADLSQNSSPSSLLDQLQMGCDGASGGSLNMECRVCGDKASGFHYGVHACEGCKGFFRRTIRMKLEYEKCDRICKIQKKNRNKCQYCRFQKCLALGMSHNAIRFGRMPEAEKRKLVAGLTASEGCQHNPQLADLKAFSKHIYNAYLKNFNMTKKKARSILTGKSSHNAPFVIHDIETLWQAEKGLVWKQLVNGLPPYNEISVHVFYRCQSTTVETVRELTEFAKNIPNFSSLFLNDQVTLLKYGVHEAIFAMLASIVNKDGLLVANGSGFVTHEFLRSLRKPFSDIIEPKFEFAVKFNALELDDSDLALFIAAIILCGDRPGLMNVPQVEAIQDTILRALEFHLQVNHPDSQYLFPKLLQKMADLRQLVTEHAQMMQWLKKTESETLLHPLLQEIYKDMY
Method in brief: (§3)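 Fatty acid beta-oxidation was used as the functional read-out. PPARα activity was tested in human hepatoma HuH7 cells and PPARδ activity in mouse myoblast C2C12 cells, at 1, 3, 10 and 30 µM. Values are % beta-oxidation, mean of at least 2 independent experiments run in triplicate, with single-experiment values flagged.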

[5] = Apparent permeability from basolateral to apical side in human Caco2 cells at 10 uM after 2 hrs by LC-MS/MS analysis; assay type: ADME, cell-based, Caco-2
[6] = molecular target: T3, Peroxisome proliferator-activated receptor delta (Mus musculus); assay: Transactivation of PPARdelta in mouse C2C12 cells assessed increase in [14C]oleate beta-oxidation at 30 uM preincubated for 48 hrs followed by [14C]oleate addition during last 2 hrs of incubation period relative to control; assay type: cell-based; method in brief: as §3
[7] = molecular target: T4, Peroxisome proliferator-activated receptor gamma (Homo sapiens, UniProt P37231)
T4 sequence (P37231 whole entry): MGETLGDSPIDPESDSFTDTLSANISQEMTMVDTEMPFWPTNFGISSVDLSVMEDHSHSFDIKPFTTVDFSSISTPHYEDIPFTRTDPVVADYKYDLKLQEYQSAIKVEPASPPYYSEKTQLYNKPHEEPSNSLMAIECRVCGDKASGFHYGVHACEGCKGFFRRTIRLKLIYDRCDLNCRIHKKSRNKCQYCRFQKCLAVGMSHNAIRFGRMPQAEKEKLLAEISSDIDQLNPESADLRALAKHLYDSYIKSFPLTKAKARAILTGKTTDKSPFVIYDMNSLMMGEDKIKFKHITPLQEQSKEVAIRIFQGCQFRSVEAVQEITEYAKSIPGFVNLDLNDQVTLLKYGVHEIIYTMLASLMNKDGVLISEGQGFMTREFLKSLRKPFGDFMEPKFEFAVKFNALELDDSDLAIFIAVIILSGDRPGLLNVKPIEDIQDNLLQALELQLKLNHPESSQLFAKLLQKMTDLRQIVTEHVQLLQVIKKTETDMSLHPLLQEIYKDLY

[8] = molecular target: T1, Peroxisome proliferator-activated receptor alpha (Homo sapiens); assay: Transactivation of PPARalpha in human HuH7 cells assessed increase in [14C]oleate beta-oxidation at 10 uM preincubated for 48 hrs followed by [14C]oleate addition during last 2 hrs of incubation period relative to control; assay type: cell-based; method in brief: as §3
[9] = molecular target: T1, Peroxisome proliferator-activated receptor alpha (Homo sapiens); assay: Transactivation of PPARalpha in human HuH7 cells assessed increase in [14C]oleate beta-oxidation at 1 uM preincubated for 48 hrs followed by [14C]oleate addition during last 2 hrs of incubation period relative to control; assay type: cell-based; method in brief: as §3
[10] = AUC (infinity) in C57Bl6 mouse at 10 mg/kg, po administered as single oral dose; assay type: ADME, organism-based; settings: in vivo; method in brief: as §1

Structure (SMILES)	Tmax [1] [h]	Emax [2] [%]	Emax [3] [%]	Activity [4] [%]	Papp ([5]; caco-2, 2 h, 10 µM) [nm/s]	Activity [6] [%]	EC50 [7] [µM]	Activity [8] [%]	Activity [9] [%]	AUC(0-inf) [10] [µg·h/mL]	Papp B→A at 2 h, 10 µM ([5]; Caco-2) [nm/s]
O=C(O)CCCc1cc2cc(Cl)ccc2n1S(=O)(=O)c1ccc2ncsc2c1 [LANIFIBRANOR]	1	106	105	12	2	55	4.1	113	44	29.4	–
O=C(O)CCc1cc2cc(Cl)ccc2n1S(=O)(=O)c1ccccc1	1	101	56	-6	–	27	–	45	5	37.3	144

From ChEMBL document CHEMBL4020830, “Design, Synthesis, and Evaluation of a Novel Series of Indole Sulfonamide Peroxisome Proliferator Activated Receptor (PPAR) α/γ/δ Triple Activators: Discovery of Lanifibranor, a New Antifibrotic Clinical Candidate” (J Med Chem, 2018)
